Source: PubChem BioAssay (Johns Hopkins Ion Channel Center)
Shown are actives, neighbours in structure and some others; about 2.3% of the full set was active somewhere.
TRPC4 potent = allosteric potentiators of mouse TRPC4 channel; Q9QUQ5; HEK293 TRPC4beta/mu-opioid, DAMGO EC20, Fluo-4 Ca2+ flux; hits give high values; B-score at 10 µM; 0.42% of 310,000 active;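 active = B-score of calcium response area above 5 SD of library B-scores, with initial fluorescence ratio within 5 SD of library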
TRPC4 agonist = opens the mouse TRPC4 cation channel | 0.49% of 310,000 active | Q9QUQ5 | AID 2237 | HEK293 TRPC4beta/mu-opioid, Fluo4 calcium fluorescence; hits give high values | B-score at 10 µM;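 active = B-score above 5 SD of library B-scores, and initial fluorescence ratio not above library mean plus 5 SD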;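 also: positive B-score marks a calcium rise read as TRPC4 activation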
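Assay system – TRPC4beta and mu-opioid receptor HEK293 stable cells · Measured by – Fluo4 fluorescence, kinetic · Schedule – dye loading 45 min room temperature, 110 s kinetic read · Read-out – B-scored integrated calcium fluorescence ratio · Controls – buffer and maximal DAMGO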
TRPC4 inh = blocks the mouse TRPC4 cation channel; Q9QUQ5; HEK293 TRPC4beta/mu-opioid, DAMGO-evoked Fluo4 calcium flux; hits give low values; B-score at 10 µM; 0.39% of 300,000 active;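 active = B-score over 3 SD under the library average, no early fluorescence shift, positive overall ratio signal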
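Assay system: HEK293 cells with stable TRPC4beta plus mu-opioid receptor expression; Probe or stimulus: DAMGO in two steps, submaximal then maximal; Dosing: single-point compound dosing; Measured by: Fluo4 calcium-dye fluorescence, kinetic read; Read-out basis: B score from integrated Fluo4 fluorescence ratio.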
TRPC6 inh = mouse TRPC6 channel inhibition; HEK293-TRPC6, membrane potential dye, ACh-evoked depolarization; hits give low values; B-score at 10 µM; 1.1% of 310,000 active; AID 2553;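 active = B-score under library mean minus 3 SD, initial fluorescence not abnormally high, positive integrated signal ratio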;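 also: B-score derived from integrated fluorescence ratio over the kinetic read; more negative B-score means stronger inhibition of depolarization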
Target sequence (Q61143 whole entry, looked up): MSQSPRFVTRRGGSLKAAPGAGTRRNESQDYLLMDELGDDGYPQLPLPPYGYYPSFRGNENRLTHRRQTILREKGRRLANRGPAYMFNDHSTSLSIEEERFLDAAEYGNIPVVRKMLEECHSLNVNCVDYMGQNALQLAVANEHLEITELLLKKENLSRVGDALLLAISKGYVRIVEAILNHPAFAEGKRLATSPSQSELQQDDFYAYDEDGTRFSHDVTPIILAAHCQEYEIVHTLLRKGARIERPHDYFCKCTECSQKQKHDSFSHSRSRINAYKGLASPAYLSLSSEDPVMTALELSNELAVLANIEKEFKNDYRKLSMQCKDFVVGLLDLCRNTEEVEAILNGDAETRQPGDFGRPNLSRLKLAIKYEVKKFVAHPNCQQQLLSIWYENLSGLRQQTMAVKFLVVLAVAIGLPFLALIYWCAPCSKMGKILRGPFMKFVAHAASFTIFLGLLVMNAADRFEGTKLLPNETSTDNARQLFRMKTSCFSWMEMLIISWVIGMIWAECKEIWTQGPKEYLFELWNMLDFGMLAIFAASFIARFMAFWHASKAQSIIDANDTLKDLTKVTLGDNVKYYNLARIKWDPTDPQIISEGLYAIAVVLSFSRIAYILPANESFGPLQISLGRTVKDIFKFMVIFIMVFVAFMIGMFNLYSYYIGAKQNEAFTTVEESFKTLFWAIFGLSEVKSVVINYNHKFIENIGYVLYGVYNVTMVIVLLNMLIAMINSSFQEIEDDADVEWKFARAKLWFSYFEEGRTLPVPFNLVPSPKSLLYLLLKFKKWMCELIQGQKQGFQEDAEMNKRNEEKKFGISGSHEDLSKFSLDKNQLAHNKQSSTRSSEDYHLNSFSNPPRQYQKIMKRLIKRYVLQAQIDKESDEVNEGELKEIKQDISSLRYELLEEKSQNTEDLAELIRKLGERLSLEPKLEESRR
TRPC6 activator = activates the mouse TRPC6 cation channel; B-score at 10 µM; HEK293-TRPC6 membrane potential dye fluorescence; hits give high values; Q61143; 0.13% of 310,000 active;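 active = B-score of the integrated fluorescence ratio above library mean plus 3 SD, and starting fluorescence ratio within library mean plus 5 SD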;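 also: higher score means more depolarization so channel activation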
HEK293 MPD ctr = parental HEK293 nonspecific activity of TRPC6 modulators | AID 488924 | membrane potential dye fluorescence | 51% of 2,400 active | membrane potential signal change, % at 10 µM | shares compounds with TRPC6 inh;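 active = membrane potential signal moves up or down beyond 5 SD from buffer-only wells, on both duplicate plates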
HEK293 MPD ctr 2 = second counter-screen for TRPC6 modulators: effect in parental HEK293 cells. membrane potential dye fluorescence; after compound, maximal acetylcholine stimulation. AID 488926. 14% of 2,400 active. inhibition, % at 10 µM. shares compounds with TRPC6 inh;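 active = membrane potential signal drops by more than 5 SD from the mean control signal, in both duplicate plates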
TRPC4/MOR mod = mouse TRPC4 off-target activity of TRPC6 modulators; shares compounds with TRPC6 inh; 69% of 2,400 active; percent change from control (negative = decrease, positive = increase), % at 10 µM; HEK293 TRPC4/mu-opioid, membrane potential fluorescence;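 active = membrane potential signal moved up or down beyond 5 SD of buffer control wells, in both duplicate plates, actives on both sides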
TRPC4/MOR inh 2 = mouse TRPC4 off-target activity of TRPC6 modulators, second screen | shares compounds with TRPC6 inh | HEK293 TRPC4/mu-opioid, membrane potential dye fluorescence; stimulated with maximal-effect DAMGO | inhibition, % at 10 µM | 55% of 2,400 active;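 active = drop in membrane potential signal beyond 5 SD of the control wells in both duplicate plates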;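 also: TRPC4 counter screen for TRPC6 hits run under conditions tuned for TRPC6 not TRPC4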
TRPC6 block conf = confirmation of mouse TRPC6 inhibitors. 43% of 3,300 active. shares compounds with TRPC6 inh. HEK293-TRPC6, membrane potential dye, ACh-evoked depolarization. inhibition, % at 10 µM;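 active = fluorescence ratio falls more than 5 SD below the full-stimulation control mean, in both duplicate runs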;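 also: integrated fluorescence ratio of peak minus minimum over baseline after agonist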
TRPC6 act confirm = confirmation of mouse TRPC6 activators. 11% of 2,800 active. activation, % at 10 µM. AID 488961. HEK293-TRPC6 membrane potential dye fluorescence, FDSS. shares compounds with TRPC6 inh;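 active = ratio signal rise beyond 5 SD above unstimulated control wells' mean, seen in both duplicate runs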
Each line names hits and unclear results; the compound was inactive in the other large screens (follow-up assays come after a bar, where shown).

COc1cc(OC)cc(C(=O)Nc2cccc(NC(=O)c3ccccc3)c2)c1	none
COC(=O)c1cc(S(=O)(=O)N2CCN(c3ccc(C(C)=O)cc3)CC2)cn1C	none
COc1ccc(C(=O)CN2C(=O)NC3(CCCCCC3)C2=O)cc1	none
Nc1nc(SCC(=O)NC2CCCCC2)n[nH]1	none
Nc1cc2ccncc2c2ccccc12	TRPC6 inh -11 | HEK293 MPD ctr -380% | HEK293 MPD ctr 2 78% | TRPC4/MOR mod -72% | TRPC4/MOR inh 2 86% | TRPC6 block conf 74% | TRPC6 act confirm inactive
Cc1ccc(Nc2nc(N3CCOCC3)c3ccccc3n2)cc1	TRPC6 inh -5.3 | HEK293 MPD ctr inactive | HEK293 MPD ctr 2 inactive | TRPC4/MOR mod -22% | TRPC4/MOR inh 2 55% | TRPC6 block conf inactive | TRPC6 act confirm inactive
Cc1csc2cc(-c3cccc([N+](=O)[O-])c3)c(-c3cccc([N+](=O)[O-])c3)c[n+]12	TRPC6 inh -6.1 | HEK293 MPD ctr -310% | HEK293 MPD ctr 2 66% | TRPC4/MOR mod -52% | TRPC4/MOR inh 2 55% | TRPC6 block conf 69% | TRPC6 act confirm inactive
CS(=O)(=O)N(CC(=O)N1CCOCC1)c1cc(Cl)ccc1Cl	none
NC(=NCCc1c[nH]c2ccccc12)NC(=O)c1ccc(F)cc1	TRPC6 inh -6.5 | HEK293 MPD ctr inactive | HEK293 MPD ctr 2 inactive | TRPC4/MOR mod inactive | TRPC4/MOR inh 2 54% | TRPC6 block conf 44% | TRPC6 act confirm inactive
[O-]/[N+](=C/c1cccnc1)c1ccc(Br)cc1	TRPC6 inh -6 | HEK293 MPD ctr inactive | HEK293 MPD ctr 2 inactive | TRPC4/MOR mod inactive | TRPC4/MOR inh 2 inactive | TRPC6 block conf inactive | TRPC6 act confirm inactive
CCOC(=O)C1(Cc2cccc(Cl)c2)CCCN(C(=O)CCSC)C1 (stereo not given)	TRPC6 inh -5.3 | HEK293 MPD ctr 152% | HEK293 MPD ctr 2 inactive | TRPC4/MOR mod 36% | TRPC4/MOR inh 2 inactive | TRPC6 block conf 54%
O=C(CSc1nc(O)c(Cc2ccccc2)c(=O)[nH]1)Nc1nnc(SCc2ccccc2)s1	TRPC6 activator 20 | HEK293 MPD ctr 308% | HEK293 MPD ctr 2 inactive | TRPC4/MOR mod 58% | TRPC4/MOR inh 2 inactive | TRPC6 block conf inactive | TRPC6 act confirm 142%
Cc1cccc(NC(=O)N2CCC(NC(=O)C3CCCCC3)CC2)c1	none
CCCc1cc(=O)[nH]c(SCC(=O)N(CCOC)c2c(N)n(Cc3ccccc3)c(=O)[nH]c2=O)n1	none
COc1ccc(S(=O)(=O)Nc2nc3c(s2)CCCC3)cc1	none
O=S(=O)(O)c1ccc(N2N=C(c3ccccc3)CC2c2ccccc2)cc1 (stereo not given)	none
Cc1csc(CNC(=O)C2CCC(=O)N(CCc3cccc(F)c3)C2)n1 (stereo not given)	none
C=C(C)C1(O)OC(=O)C=C1OC (stereo not given)	none
